What is called CC50 is the concentration giving 50% cytotoxicity. A word on the IC50: it is the concentration that gives 50% inhibition.

Data on 32 molecules can be found in ChEMBL document CHEMBL3870310, “Design, synthesis and evaluation of pyrazole derivatives as non-nucleoside hepatitis B virus inhibitors” (Eur J Med Chem, 2016).

Data set [1] is described as follows: Cytotoxicity against human HepG2.2.15 cells assessed as decrease in cell viability after 8 days by CCK-8 assay. In kind it is toxicity, cell-based, HepG2 2.2.15. The essentials:
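HepG2.2.15 cells (HBV-transgenic human hepatoma) cultured in triplicate for 8 days with five doses of compound; untreated cells as controls. CCK-8 reagent added 0.5 h before end of culture, absorbance read at 450 nm, percent cell death calculated; CC50 is the concentration killing 50% of cells.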
(In general: Tetrazolium dyes change colour on reduction, which living cells bring about.)

Data set [2] in a line: Selectivity index, ratio of CC50 for human HepG2.2.15 cells to IC50 for Hepatitis B virus infected in human HepG2.2.15 cells assessed as inhibition of HBsAg secretion. It counts as functional. In outline: (§1)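 SI = CC50 (CCK-8, HepG2.2.15, 8 days) divided by IC50 for inhibition of HBeAg or HBsAg secretion measured by ELISA in HepG2.2.15 supernatants.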
Data set [3] relates to Hepatitis B virus. In words: Antiviral activity against Hepatitis B virus infected in human HepG2.2.15 cells assessed as inhibition of HBsAg secretion by ELISA. It counts as functional, cell-based. The essentials:
(§2)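 Supernatant from HepG2.2.15 cultures aspirated and HBeAg or HBsAg measured with a diagnostic ELISA kit, absorbance read on a plate reader. Inhibition (%) = (A normal cell group − A experimental group)/[…] × 100; IC50 is the concentration giving 50% inhibition of antigen secretion. Lamivudine positive control.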
(ELISA stands for enzyme-linked immunosorbent assay.)

Data set [4] has as its system Hepatitis B virus. Description: Antiviral activity against Hepatitis B virus infected in human HepG2.2.15 cells assessed as inhibition of HBeAg secretion by ELISA. It counts as functional, cell-based. The essentials: as §2
In data set [5] the test system is Hepatitis B virus. In words: Antiviral activity against Hepatitis B virus infected in human HepG2.2.15 cells assessed as inhibition of viral DNA replication after 8 days by real-time fluorescent PCR method. It counts as functional, cell-based. The conditions noted are these: HepG2.2.15, 192 h. In outline:
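HepG2.2.15 cells exposed to compounds […] for 8 days; 100 µL culture supernatant added to extraction buffer, boiled 10 min, centrifuged 10 min, and aliquots assayed for extracellular HBV DNA by fluorescent-probe real-time quantitative PCR kit. Lamivudine positive control.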

Data set [6] in a line: Selectivity index, ratio of CC50 for human HepG2.2.15 cells to IC50 for Hepatitis B virus infected in human HepG2.2.15 cells assessed as inhibition of HBeAg secretion. In kind it is functional. The essentials:
as §1

A short description of data set [7]: Cytotoxicity against human HepG2.2.15 cells assessed as decrease in cell viability after 8 days by CCK-8 assay.
Data set [8] in a line: Cytotoxicity against human HepAD38 cells. In kind it is toxicity, cell-based.
The test system of data set [9] is Hepatitis B virus. Description: Antiviral activity against Hepatitis B virus infected in human HepAD38 cells assessed as inhibition of viral DNA replication. It counts as functional, cell-based.
Data set [10] has as its system Hepatitis B virus. Description: Antiviral activity against Hepatitis B virus. In kind it is functional.

In the case of `CC(C)Cc1sc(-c2nccs2)nc1C(=O)NCc1ccc(F)cc1`, the CC50 at 192 h in [1] is 51.5 µM. For the same molecule, the “Ratio CC50/IC50” value is 1.48 in [2] and 1.63 in data set [6]. In addition, the figures for the IC50 in the data set on Hepatitis B virus [3], in the data set on Hepatitis B virus [4] and in the data set on Hepatitis B virus [5] were 34.7 µM, 31.6 µM and 1.33 µM, respectively. The half-maximal inhibitory concentration (IC50) at 8 days in [7] is 50.4 µM.
Consider `CCOC(=O)c1cn(-c2cccc([N+](=O)[O-])c2)nc1CC(C)C`, for which, in data set [1], the CC50 at 192 h turned out to be 59.3 µM. Also, the “Ratio CC50/IC50” value in data set [2] turned out to be 0.94. Moreover, the IC50 in the data set with Hepatitis B virus [3] came to 63.3 µM; in the data set on Hepatitis B virus [4], 59.4 µM.
Regarding `CC(C)Cc1nn(-c2cccc(F)c2)cc1C(=O)NCc1ccncc1`, the CC50 at 192 h in data set [1] is above 100 µM. For the same molecule, the IC50 in the data set with Hepatitis B virus [3] is above 100 µM; in the data set on Hepatitis B virus [4], 71.2 µM. The “Ratio CC50/IC50” value in [6] was above 1.41.
Consider `CC(C)Cc1nn(-c2nccs2)cc1C(=O)NCc1ccccc1F`, for which, in [1], the CC50 at 192 h is above 100 µM. In addition, the “Ratio CC50/IC50” value is above 2 in data set [2] and above 3.85 in [6]. For the same molecule, the values for the IC50 in the data set with Hepatitis B virus [3] and with Hepatitis B virus [4] were 50.1 µM and 26 µM, respectively.
Regarding `COc1ccccc1/C(Br)=C(/NC(=O)c1ccc([N+](=O)[O-])cc1)C(=O)N1CCCCC1`, the IC50 is above 51 µM in [8] and 0.13 µM with Hepatitis B virus [9].
Turning to `CCOC(=O)c1nc(-c2cncs2)sc1CC(C)C`, the IC50 in the data set with Hepatitis B virus [5] was 1.1 µM.
Regarding `CC(C)Cc1nn(-c2cccc(F)c2)cc1C(=O)NNc1ccc(F)cc1`, the CC50 at 192 h in data set [1] came to 45.4 µM. In addition, the 50% inhibitory concentration (IC50) with Hepatitis B virus [3] was 51.9 µM; in the data set with Hepatitis B virus [4], 34 µM. Moreover, the “Ratio CC50/IC50” value in data set [6] came to 1.34.
`CC(C)Cc1nn(-c2nccs2)cc1C(=O)NCc1ccc(C(F)(F)F)cc1`: in data set [1], the CC50 at 192 h is above 100 µM. Besides, the 50% inhibitory concentration (IC50) with Hepatitis B virus [3] and with Hepatitis B virus [4] was above 100 µM each time.
In the case of `CC(C)Cc1nn(-c2cccc(F)c2)cc1C(=O)Nc1ccc(F)cc1`, the CC50 at 192 h in data set [1] is 36.2 µM. The “Ratio CC50/IC50” value in data set [2] came out at 1.4; in data set [6], 1.47. The figures for the IC50 with Hepatitis B virus [3] and in the data set with Hepatitis B virus [4] were 25.9 µM and 24.7 µM, respectively.
Turning to `CCOC(=O)c1cn(-c2ccc([N+](=O)[O-])cc2)nc1CC(C)C`, the CC50 at 192 h in data set [1] was above 100 µM. Further, the IC50 in the data set on Hepatitis B virus [3] and in the data set with Hepatitis B virus [4] was above 100 µM each time.
With `CCOC(=O)c1cn(-c2ccc(OC)cc2)nc1CC(C)C`, in data set [1], the CC50 at 192 h was determined as 77.1 µM. Besides, the “Ratio CC50/IC50” value was found to be 1.12 in [2] and 1.08 in data set [6]. For the same molecule, the IC50 with Hepatitis B virus [3] amounted to 68.5 µM; with Hepatitis B virus [4] it was 71.6 µM.
Take `CCOC(=O)c1cn(-c2ccccc2F)nc1CC(C)C`: in data set [1], the CC50 at 192 h was above 100 µM. The “Ratio CC50/IC50” value in [2] is given as above 1.05; in data set [6], above 1.21. Further, the IC50 in the data set with Hepatitis B virus [3] stood at 94.8 µM; with Hepatitis B virus [4] it was 82.3 µM.
Regarding `CC(C)Cc1nn(-c2nccs2)cc1C(=O)NCc1ccc(F)cc1`, the CC50 at 192 h in [1] was above 100 µM. The “Ratio CC50/IC50” value in data set [2] is on record as above 2.25; in [6], above 3.18. Also, the IC50 in the data set on Hepatitis B virus [3] is 44.5 µM; with Hepatitis B virus [4] it was 31.4 µM.
Consider `CC(C)Cc1nn(-c2nccs2)cc1C(=O)NCc1ccc(N)cc1`, for which the CC50 at 192 h in data set [1] was above 100 µM. Also, the IC50 in the data set on Hepatitis B virus [3] and in the data set on Hepatitis B virus [4] was above 100 µM throughout.
As to `CC(C)Cc1nn(-c2nccs2)cc1C(=O)Nc1ccc(F)cc1`, the CC50 at 192 h in data set [1] was 83.7 µM. The “Ratio CC50/IC50” value in data set [2] stood at 3.44; in data set [6], 37.69. Moreover, the IC50 was 24.3 µM in the data set with Hepatitis B virus [3] and 2.22 µM in the data set with Hepatitis B virus [4].
Consider `COc1ccc(CONC(=O)c2cn(-c3cccc(F)c3)nc2CC(C)C)cc1`, for which the CC50 at 192 h in data set [1] amounted to 67.9 µM. The entries for the “Ratio CC50/IC50” value in data set [2] and in data set [6] were 1.18 and 1.52, respectively. For the same molecule, the IC50 in the data set with Hepatitis B virus [3] is 57.6 µM; with Hepatitis B virus [4], 44.8 µM.
For the molecule `CC(C)Cc1nn(-c2cccc(F)c2)cc1C(=O)NCc1ccccc1`, the CC50 at 192 h in data set [1] is 85.9 µM. For the same molecule, the “Ratio CC50/IC50” value in data set [2] and in data set [6] was 2.23 throughout. The IC50 turned out to be 38.6 µM in the data set on Hepatitis B virus [3] and 38.5 µM in the data set with Hepatitis B virus [4].
As to `CCOC(=O)c1cn(-c2cccc(OC)c2)nc1CC(C)C`, in [1], the CC50 at 192 h came to 70.5 µM. Besides, the “Ratio CC50/IC50” value is 1.11 in data set [2] and 1 in [6]. Also, the values for the IC50 with Hepatitis B virus [3] and with Hepatitis B virus [4] were 63.3 µM and 70.6 µM, respectively.
In the same order, the values of `CCOC(=O)c1cn(-c2ccccc2[N+](=O)[O-])nc1CC(C)C` are 4.85 µM, 0.1, above 0.78, 49.3 µM and below 6.25 µM.
As for `CC(C)Cc1nn(-c2nccs2)cc1C(=O)NCc1ccc(O)cc1`, the CC50 at 192 h in data set [1] was above 100 µM. Moreover, the half-maximal inhibitory concentration (IC50) is above 100 µM in the data set on Hepatitis B virus [3] and 86.2 µM with Hepatitis B virus [4]. Moreover, in data set [6], the “Ratio CC50/IC50” value is above 1.16.
Turning to `COc1ccc(CNC(=O)c2cn(-c3nccs3)nc2CC(C)C)cc1`, the half-maximal cytotoxic concentration (CC50) at 192 h in data set [1] was above 100 µM. Further, the IC50 in the data set on Hepatitis B virus [3] is above 100 µM; with Hepatitis B virus [4], 95.7 µM. Also, in [6], the “Ratio CC50/IC50” value was above 1.05.
As for `CCOC(=O)c1cn(-c2ccc(F)cc2)nc1CC(C)C`, the CC50 at 192 h in [1] is above 100 µM. Also, the IC50 in the data set on Hepatitis B virus [3] and in the data set with Hepatitis B virus [4] was above 100 µM in each case.
On to `CC(C)Cc1nn(-c2nccs2)cc1C(=O)NCc1cccc(F)c1`, for which, in data set [1], the CC50 at 192 h was above 100 µM. In addition, the “Ratio CC50/IC50” value in data set [2] is above 1.7; in data set [6], above 5.8. The results for the IC50 in the data set with Hepatitis B virus [3] and with Hepatitis B virus [4] were 58.8 µM and 17.2 µM, respectively.
`CCOC(=O)c1cn(-c2nccs2)nc1CC(C)C`: the CC50 at 192 h in data set [1] was above 100 µM. Moreover, the IC50 with Hepatitis B virus [3] and with Hepatitis B virus [4] was above 100 µM each time.
As to `CCOC(=O)c1cn(-c2ccc(C(=O)O)cc2)nc1CC(C)C`, the CC50 at 192 h in [1] is above 100 µM. Besides, the IC50 in the data set on Hepatitis B virus [3] and in the data set on Hepatitis B virus [4] was above 100 µM throughout.
In the case of `CC(C)Cc1nn(-c2cccc(F)c2)cc1C(=O)NCC1CCN(C(=O)OC(C)(C)C)CC1`, the CC50 at 192 h in [1] was above 100 µM. Also, the IC50 with Hepatitis B virus [3] and in the data set on Hepatitis B virus [4] was above 100 µM in each case.
For the molecule `CCOC(=O)c1nc(-c2cccc(F)c2)sc1CC(C)C`, the IC50 with Hepatitis B virus [10] was below 0.05 µM.
For the molecule `CC(C)Cc1nn(-c2cccc(F)c2)cc1C(=O)NCc1ccc(F)cc1`, the CC50 at 192 h in data set [1] was above 100 µM. For the same molecule, the half-maximal inhibitory concentration (IC50) with Hepatitis B virus [3] and with Hepatitis B virus [4] was above 100 µM in each case.
`COC(=O)c1nc(-c2cnc([C@@H](NC(=O)c3cccs3)C(C)C)s2)oc1C`: the IC50 in the data set on Hepatitis B virus [5] came to 76.4 µM.
In the case of `CC(C)Cc1nn(-c2nccs2)cc1C(=O)NCc1ccc(F)cc1F`, the CC50 at 192 h in [1] amounted to 83.6 µM. Moreover, the “Ratio CC50/IC50” value in data set [2] amounted to 2; in data set [6], 9.46. In addition, the values for the IC50 in the data set with Hepatitis B virus [3] and with Hepatitis B virus [4] were 41.8 µM and 8.84 µM, respectively.
In the same order, the values of `CCOC(=O)c1cn(-c2cccc(C(=O)O)c2)nc1CC(C)C` are 7.1 µM, 0.17, 0.15, 41.9 µM and 47.9 µM.
Consider `Nc1ccn([C@@H]2CS[C@H](CO)O2)c(=O)n1` [LAMIVUDINE], for which, in data set [1], the CC50 at 192 h was above 100 µM. The IC50 in the data set on Hepatitis B virus [3] and in the data set on Hepatitis B virus [4] was above 100 µM throughout.
